Assay results collected from several papers.
Each line is one published result; the experiments were not run side by side.
Target: Eukaryotic translation initiation factor 2-alpha kinase 3 (EIF2AK3, Homo sapiens, UniProt Q9NZJ5)
One construct used (Q9NZJ5 30-1116): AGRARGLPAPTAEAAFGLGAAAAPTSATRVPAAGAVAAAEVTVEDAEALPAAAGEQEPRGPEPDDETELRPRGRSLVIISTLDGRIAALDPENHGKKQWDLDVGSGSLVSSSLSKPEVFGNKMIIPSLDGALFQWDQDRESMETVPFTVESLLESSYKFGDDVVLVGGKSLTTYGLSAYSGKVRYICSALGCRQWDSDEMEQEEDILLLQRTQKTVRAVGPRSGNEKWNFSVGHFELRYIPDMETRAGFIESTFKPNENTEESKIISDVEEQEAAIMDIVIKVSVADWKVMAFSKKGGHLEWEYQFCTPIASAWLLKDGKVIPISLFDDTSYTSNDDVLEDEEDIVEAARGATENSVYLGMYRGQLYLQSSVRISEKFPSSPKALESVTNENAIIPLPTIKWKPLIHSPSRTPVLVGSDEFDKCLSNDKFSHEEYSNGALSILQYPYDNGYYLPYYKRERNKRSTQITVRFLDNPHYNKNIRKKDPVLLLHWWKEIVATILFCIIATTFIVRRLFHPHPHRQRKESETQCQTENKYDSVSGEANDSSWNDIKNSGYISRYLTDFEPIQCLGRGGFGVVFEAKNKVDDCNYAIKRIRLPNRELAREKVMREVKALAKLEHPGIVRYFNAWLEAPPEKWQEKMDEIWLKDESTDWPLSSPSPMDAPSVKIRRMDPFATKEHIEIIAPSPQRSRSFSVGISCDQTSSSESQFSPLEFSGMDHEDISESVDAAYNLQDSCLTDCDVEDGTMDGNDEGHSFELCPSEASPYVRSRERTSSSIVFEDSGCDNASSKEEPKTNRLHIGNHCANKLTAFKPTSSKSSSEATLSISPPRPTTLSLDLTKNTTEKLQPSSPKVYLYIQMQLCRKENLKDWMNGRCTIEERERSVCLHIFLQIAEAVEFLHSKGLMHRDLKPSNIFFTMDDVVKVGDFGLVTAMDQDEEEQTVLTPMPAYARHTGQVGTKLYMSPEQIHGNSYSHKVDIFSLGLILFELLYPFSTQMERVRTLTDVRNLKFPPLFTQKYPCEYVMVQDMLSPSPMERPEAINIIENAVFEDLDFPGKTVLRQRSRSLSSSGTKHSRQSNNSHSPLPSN

CC(C)(C)c1nc2c(s1)c1nc(N)ncc1c1ccc(NS(=O)(=O)c3c(F)cccc3F)c(F)c12  remaining activity (enzyme activity; inhibitor; radiometric; 1 µM): 47%
COc1cc(/C=C/C(=O)CC(=O)/C=C/c2ccc(O)c(OC)c2)ccc1O  activity vs control (enzyme activity; inhibitor; 1 µM): 95%
CC/C(=N\NC(=O)NCc1cccc(O)c1)c1ccc(O)c(C)c1O  inhibition (enzyme activity; inhibitor; 0.1 µM): 4.2%
CC(C)(C)c1nc(-c2cccc(NS(=O)(=O)c3c(F)cccc3F)c2F)c(-c2ccnc(N)n2)s1  remaining activity (enzyme activity; inhibitor; radiometric; 1 µM): 4%
CCN(CC)c1ccc(C2=NNC(=O)CC2C)cc1[N+](=O)[O-] (stereo not drawn)  remaining activity (enzyme activity; inhibitor; 10 µM): 110%
COc1cccc2c(NCc3ccccc3)nc(-n3c(N)nc4ccccc43)nc12  inhibition (target engagement in cells; inhibitor; chemoproteomics; 20 mM): -7.4%
CN1CC(Oc2cnc(C#N)cc2-c2ccn3nc(NC(=O)C4CC4)cc3c2)C1  inhibition (enzyme activity; inhibitor; 1 µM): 0%
CNC(=O)c1cc2c(Oc3ccc(NC(=O)C4(C(=O)Nc5ccc(F)cc5)CC4)cc3)ccnc2cc1OC  inhibition (enzyme activity; inhibitor; radiometric; 1 µM): 73%
Cc1ccc(C(=O)NCc2ccsc2)cc1C#Cc1cn(C(C)C)c2ncnc(N)c12  activity vs control (enzyme activity; inhibitor; 1 µM): 82%
CCCCNc1ncc2c(-c3ccc(F)cc3)nn(C[C@H]3CC[C@H](N)CC3)c2n1  inhibition (target engagement in cells; inhibitor; chemoproteomics; 20 mM): 17%
COc1cc(Nc2cnc(C#N)c(O[C@H](C)CN(C)C)n2)ncc1-c1cnn(C)c1  remaining activity (enzyme activity; inhibitor; radiometric; 1 µM): 101%
FC(F)(F)Oc1cccc(-c2cnc3ccc(-c4ccncc4)nn23)c1  activity vs control (enzyme activity; inhibitor; radiometric; 1 µM): 74%
Cc1ccc(NC(=O)c2ccc(C)c(C(F)(F)F)c2)cc1C#Cc1nn(C2CCC(O)CC2)c2ncnc(N)c12 (stereo not drawn)  remaining signal (cell-free assay; 10 µM): 39%
Cc1cc(NC(=O)c2cccc3cc(-c4cccc5[nH]nc(N)c45)ccc23)ccc1F  activity vs control (enzyme activity; inhibitor; 0.1 µM): 94%
Cc1cnc(NC2CCOCC2)nc1-n1cnc(C(=O)NC(CN)c2cc(F)cc(Cl)c2)c1 (stereo not drawn)  remaining activity (enzyme activity; inhibitor; radiometric; 1 µM): 101%
